Test results from ChEMBL document CHEMBL2062515, “Synthesis and evaluation of novel radioligands for positron emission tomography imaging of metabotropic glutamate receptor subtype 1 (mGluR1) in rodent brain” (J Med Chem, 2012).

Experiments:
Mus musculus [1] = experiment: Biodistribution in mouse small intestine at 4.8 MBq/140 uL, iv after 15 mins by gamma counting; format: ADME, organism-based; details: in vivo, 0.25 h
Procedure, shortened: (§1)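 [¹¹C]radioligand in saline (4.8 MBq/140 μL, 40 pmol) injected via tail vein; four mice per time point killed by cervical dislocation at 1, 5, 15, 30, 60 min. Tissues (small intestine including contents) removed, counted in autogamma counter, decay-corrected, expressed as % injected dose per gram wet tissue; mean SE, n = 4.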

Heart [2] = experiment: Biodistribution in mouse heart at 4.8 MBq/140 uL, iv after 30 mins by gamma counting; format: ADME, organism-based; details: in vivo, 0.5 h
Procedure, shortened: (§2)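 Mice received the radioligand in saline by tail vein (4.8 MBq/140 μL, 40 pmol). Four mice per time point were killed by cervical dislocation at 1, 5, 15, 30 and 60 min. Tissues were removed quickly and counted in an autogamma counter. Data are decay-corrected % injected dose per gram of wet tissue, mean ± SE, n = 4.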

Kidney [3] = experiment: Biodistribution in mouse kidney at 4.8 MBq/140 uL, iv after 15 mins by gamma counting; format: ADME, organism-based; details: in vivo, 0.25 h; procedure, shortened: as §2
Liver [4] = experiment: Biodistribution in mouse liver at 4.8 MBq/140 uL, iv after 60 mins by gamma counting; format: ADME, organism-based; details: in vivo, 1 h; procedure, shortened: as §2
Blood [5] = experiment: Biodistribution in mouse blood at 4.8 MBq/140 uL, iv after 5 mins by gamma counting; format: ADME, organism-based; details: in vivo; procedure, shortened: as §2
Mus musculus [6] = experiment: Biodistribution in mouse small intestine at 4.8 MBq/140 uL, iv after 60 mins by gamma counting; format: ADME, organism-based; details: in vivo, 1 h; procedure, shortened: as §1
Spleen [7] = experiment: Biodistribution in mouse spleen at 4.8 MBq/140 uL, iv after 5 mins by gamma counting; format: ADME, organism-based; details: in vivo; procedure, shortened: as §1
Lung [8] = experiment: Biodistribution in mouse lung at 4.8 MBq/140 uL, iv after 5 mins by gamma counting; format: ADME, organism-based; details: in vivo; procedure, shortened: as §2
Thalamus [9] = experiment: Drug uptake in Sprague-Dawley rat thalamus at 17 MBq administered as bolus infusion by PET analysis in presence of N-[4-[6-(isopropylamino)pyrimidin-4-yl]-1,3-thiazol-2-yl]-4-methoxy-N-methylbenzamide; format: ADME, organism-based; details: in vivo, iv
Lung [10] = experiment: Biodistribution in mouse lung at 4.8 MBq/140 uL, iv after 60 mins by gamma counting; format: ADME, organism-based; details: in vivo, 1 h; procedure, shortened: as §2
Cerebellum [11] = experiment: Drug uptake in Sprague-Dawley rat cerebellum at 17 MBq administered as bolus infusion by PET analysis in presence of JNJ16259685; format: ADME, organism-based; details: in vivo, iv
Blood [12] = experiment: Biodistribution in mouse blood at 4.8 MBq/140 uL, iv after 30 mins by gamma counting; format: ADME, organism-based; details: in vivo, 0.5 h; procedure, shortened: as §2
[13] = Metabolic stability in Sprague-Dawley rat brain assessed as compound remaining after 90 mins; format: ADME, tissue-based; details: read-out: Stability
Cerebellum [14] = experiment: Drug uptake in Sprague-Dawley rat cerebellum at 16 MBq administered as bolus infusion after 45 mins post injection by PET analysis; format: ADME, organism-based; details: in vivo, iv, 0.75 h
Thalamus [15] = experiment: Drug uptake in wild type mouse thalamus at 17 MBq, iv up to 60 mins by PET analysis; format: ADME, organism-based; details: in vivo, 1 h
Cerebellum [16] = experiment: Drug uptake in Sprague-Dawley rat cerebellum at 16 MBq administered as bolus infusion after 90 mins by PET analysis; format: ADME, organism-based; details: in vivo, iv, 1.5 h
Brain [17] = experiment: Biodistribution in mouse brain at 4.8 MBq/140 uL, iv after 30 mins by gamma counting; format: ADME, organism-based; details: in vivo, 0.5 h; procedure, shortened: as §2
Brain [18] = experiment: Biodistribution in mouse brain at 4.8 MBq/140 uL, iv after 60 mins by gamma counting; format: ADME, organism-based; details: in vivo, 1 h; procedure, shortened: as §2
Spleen [19] = experiment: Biodistribution in mouse spleen at 4.8 MBq/140 uL, iv after 30 mins by gamma counting; format: ADME, organism-based; details: in vivo, 0.5 h; procedure, shortened: as §1
Cerebellum [20] = experiment: Drug uptake in Sprague-Dawley rat cerebellum at 17 MBq administered as bolus infusion after 45 mins post injection by PET analysis relative to control in presence of N-[4-[6-(isopropylamino)pyrimidin-4-yl]-1,3-thiazol-2-yl]-4-methoxy-N-methylbenzamide; format: ADME, organism-based; details: in vivo, iv, 0.75 h
Blood [21] = experiment: Biodistribution in mouse blood at 4.8 MBq/140 uL, iv after 60 mins by gamma counting; format: ADME, organism-based; details: in vivo, 1 h; procedure, shortened: as §2
Kidney [22] = experiment: Biodistribution in mouse kidney at 4.8 MBq/140 uL, iv after 60 mins by gamma counting; format: ADME, organism-based; details: in vivo, 1 h; procedure, shortened: as §2
Cerebellum [23] = experiment: Drug uptake in wild type mouse cerebellum at 17 MBq, iv up to 60 mins by PET analysis; format: ADME, organism-based; details: in vivo, 1 h
Mus musculus [24] = experiment: Biodistribution in mouse testis at 4.8 MBq/140 uL, iv after 1 min by gamma counting; format: ADME, organism-based; details: in vivo; procedure, shortened: as §1
Heart [25] = experiment: Biodistribution in mouse heart at 4.8 MBq/140 uL, iv after 15 mins by gamma counting; format: ADME, organism-based; details: in vivo, 0.25 h; procedure, shortened: as §2
Mus musculus [26] = experiment: Biodistribution in mouse small intestine at 4.8 MBq/140 uL, iv after 5 mins by gamma counting; format: ADME, organism-based; details: in vivo; procedure, shortened: as §1
Liver [27] = experiment: Biodistribution in mouse liver at 4.8 MBq/140 uL, iv after 5 mins by gamma counting; format: ADME, organism-based; details: in vivo; procedure, shortened: as §2
Striatum = experiment: Drug uptake in Sprague-Dawley rat striatum at 17 MBq administered as bolus infusion by PET analysis in presence of N-[4-[6-(isopropylamino)pyrimidin-4-yl]-1,3-thiazol-2-yl]-4-methoxy-N-methylbenzamide; format: ADME, organism-based; details: in vivo, iv
Kidney [28] = experiment: Biodistribution in mouse kidney at 4.8 MBq/140 uL, iv after 5 mins by gamma counting; format: ADME, organism-based; details: in vivo; procedure, shortened: as §2
[29] = Ratio of drug uptake in thalamus to pons of Sprague-Dawley rat at 16 MBq administered as bolus infusion; details: in vivo, iv
Blood [30] = experiment: Biodistribution in mouse blood at 4.8 MBq/140 uL, iv after 15 mins by gamma counting; format: ADME, organism-based; details: in vivo, 0.25 h; procedure, shortened: as §2
Heart [31] = experiment: Biodistribution in mouse heart at 4.8 MBq/140 uL, iv after 60 mins by gamma counting; format: ADME, organism-based; details: in vivo, 1 h; procedure, shortened: as §2
Muscle tissue [32] = experiment: Biodistribution in mouse muscle at 4.8 MBq/140 uL, iv after 5 mins by gamma counting; format: ADME, organism-based; details: in vivo; procedure, shortened: as §1
Brain [33] = experiment: Biodistribution in mouse brain at 4.8 MBq/140 uL, iv after 15 mins by gamma counting; format: ADME, organism-based; details: in vivo, 0.25 h; procedure, shortened: as §2
Mus musculus [34] = experiment: Biodistribution in mouse testis at 4.8 MBq/140 uL, iv after 60 mins by gamma counting; format: ADME, organism-based; details: in vivo, 1 h; procedure, shortened: as §1
Lung [35] = experiment: Biodistribution in mouse lung at 4.8 MBq/140 uL, iv after 15 mins by gamma counting; format: ADME, organism-based; details: in vivo, 0.25 h; procedure, shortened: as §2
Muscle tissue [36] = experiment: Biodistribution in mouse muscle at 4.8 MBq/140 uL, iv after 15 mins by gamma counting; format: ADME, organism-based; details: in vivo, 0.25 h; procedure, shortened: as §2
Brain [37] = experiment: Biodistribution in mouse brain at 4.8 MBq/140 uL, iv after 1 min by gamma counting; format: ADME, organism-based; details: in vivo; procedure, shortened: as §2
Plasma = experiment: Metabolic stability in Sprague-Dawley rat plasma assessed as compound remaining after 90 mins; format: ADME, cell-free; details: 1.5 h
Muscle tissue [38] = experiment: Biodistribution in mouse muscle at 4.8 MBq/140 uL, iv after 1 min by gamma counting; format: ADME, organism-based; details: in vivo; procedure, shortened: as §2
Muscle tissue [39] = experiment: Biodistribution in mouse muscle at 4.8 MBq/140 uL, iv after 30 mins by gamma counting; format: ADME, organism-based; details: in vivo, 0.5 h; procedure, shortened: as §2
Muscle tissue [40] = experiment: Biodistribution in mouse muscle at 4.8 MBq/140 uL, iv after 60 mins by gamma counting; format: ADME, organism-based; details: in vivo, 1 h; procedure, shortened: as §1
Kidney [41] = experiment: Biodistribution in mouse kidney at 4.8 MBq/140 uL, iv after 1 min by gamma counting; format: ADME, organism-based; details: in vivo; procedure, shortened: as §2
Kidney [42] = experiment: Biodistribution in mouse kidney at 4.8 MBq/140 uL, iv after 30 mins by gamma counting; format: ADME, organism-based; details: in vivo, 0.5 h; procedure, shortened: as §2

CC(C)Nc1cc(-c2csc(N(C)C(=O)c3ccc(O[11CH3])cc3)n2)ncn1
Drug uptake (Mus musculus [1]): 4.98 % ID/g | Drug uptake (Heart [2]): 0.91 % ID/g | Drug uptake (Kidney [3]): 3.78 % ID/g | Drug uptake (Liver [4]): 3.97 % ID/g | Drug uptake (Blood [5]): 1.95 % ID/g | Drug uptake (Mus musculus [6]): 3.97 % ID/g | Drug uptake (Spleen [7]): 1.96 % ID/g | Drug uptake (Lung [8]): 2.9 % ID/g | Drug uptake (Thalamus [9]): Not Active | Drug uptake (Lung [10]): 1.57 % ID/g | Drug uptake (Cerebellum [11]): Not Active | Drug uptake (Blood [12]): 0.67 % ID/g | remaining at 1.5 h [13]: > 80% | Drug uptake (Cerebellum [14]): Active | Drug uptake (Thalamus [15]): Active | Drug uptake (Cerebellum [16]): 90% | Drug uptake (Brain [17]): 2.38 % ID/g | Drug uptake (Brain [18]): 1.85 % ID/g | Drug uptake (Spleen [19]): 2.14 % ID/g | Drug uptake (Cerebellum [20]): Active | Drug uptake (Blood [21]): 0.64 % ID/g | Drug uptake (Kidney [22]): 2.92 % ID/g | Drug uptake (Cerebellum [23]): Active | Drug uptake (Mus musculus [24]): 0.72 % ID/g | Drug uptake (Heart [25]): 1.19 % ID/g | Drug uptake (Mus musculus [26]): 4.55 % ID/g | Drug uptake (Liver [27]): 8.34 % ID/g | Drug uptake (Striatum): Not Active | Drug uptake (Kidney [28]): 5.64 % ID/g | Ratio [29]: 5.05 | Drug uptake (Blood [30]): 0.96 % ID/g | Drug uptake (Heart [31]): 0.81 % ID/g | Drug uptake (Muscle tissue [32]): 1.22 % ID/g | Drug uptake (Brain [33]): 3.14 % ID/g | Drug uptake (Mus musculus [34]): 0.33 % ID/g | Drug uptake (Lung [35]): 1.91 % ID/g | Drug uptake (Muscle tissue [36]): 0.95 % ID/g | Drug uptake (Brain [37]): 3.1 % ID/g | Stability (Plasma): Unstable | Drug uptake (Muscle tissue [38]): 2.04 % ID/g | Drug uptake (Muscle tissue [39]): 0.64 % ID/g | Drug uptake (Muscle tissue [40]): 0.52 % ID/g | Drug uptake (Kidney [41]): 8.67 % ID/g | Drug uptake (Kidney [42]): 3.32 % ID/g
